Assays:
[1] = target: Matrix metalloproteinase-9 (Homo sapiens, UniProt P14780); test: Inhibitory activity against Matrix metalloprotease-9 (concentration required for 50% inhibition of enzyme activity)
In short: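 Substrate added from a 1 mM DMSO stock, reaction 60 min, stopped with 3% acetic acid. Fluorescence read at ex 320/em 405 nm. Mean of two assays; IC50 taken as 50% inhibition.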

[2] = target: 72 kDa type IV collagenase (Homo sapiens, UniProt P08253)
Sequence of 72 kDa type IV collagenase (P08253 whole entry): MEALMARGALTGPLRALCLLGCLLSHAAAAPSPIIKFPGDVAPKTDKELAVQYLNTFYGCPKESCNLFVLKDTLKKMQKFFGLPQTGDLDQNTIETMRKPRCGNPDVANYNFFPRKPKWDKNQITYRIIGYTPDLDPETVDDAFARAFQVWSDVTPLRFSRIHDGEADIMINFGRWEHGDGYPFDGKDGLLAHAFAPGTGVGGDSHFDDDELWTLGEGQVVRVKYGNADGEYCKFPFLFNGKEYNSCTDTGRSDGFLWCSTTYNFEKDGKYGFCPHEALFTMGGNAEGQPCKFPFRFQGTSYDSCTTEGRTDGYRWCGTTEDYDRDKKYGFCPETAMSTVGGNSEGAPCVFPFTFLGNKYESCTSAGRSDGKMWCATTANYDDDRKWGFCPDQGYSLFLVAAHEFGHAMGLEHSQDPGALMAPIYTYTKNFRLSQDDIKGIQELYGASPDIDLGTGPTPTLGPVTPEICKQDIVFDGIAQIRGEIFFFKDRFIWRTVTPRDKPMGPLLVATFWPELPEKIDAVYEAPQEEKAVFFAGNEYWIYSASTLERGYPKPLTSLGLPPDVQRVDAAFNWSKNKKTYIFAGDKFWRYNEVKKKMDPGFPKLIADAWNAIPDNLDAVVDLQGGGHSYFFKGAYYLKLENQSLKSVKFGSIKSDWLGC

Sequence of Matrix metalloproteinase-9 (P14780 whole entry): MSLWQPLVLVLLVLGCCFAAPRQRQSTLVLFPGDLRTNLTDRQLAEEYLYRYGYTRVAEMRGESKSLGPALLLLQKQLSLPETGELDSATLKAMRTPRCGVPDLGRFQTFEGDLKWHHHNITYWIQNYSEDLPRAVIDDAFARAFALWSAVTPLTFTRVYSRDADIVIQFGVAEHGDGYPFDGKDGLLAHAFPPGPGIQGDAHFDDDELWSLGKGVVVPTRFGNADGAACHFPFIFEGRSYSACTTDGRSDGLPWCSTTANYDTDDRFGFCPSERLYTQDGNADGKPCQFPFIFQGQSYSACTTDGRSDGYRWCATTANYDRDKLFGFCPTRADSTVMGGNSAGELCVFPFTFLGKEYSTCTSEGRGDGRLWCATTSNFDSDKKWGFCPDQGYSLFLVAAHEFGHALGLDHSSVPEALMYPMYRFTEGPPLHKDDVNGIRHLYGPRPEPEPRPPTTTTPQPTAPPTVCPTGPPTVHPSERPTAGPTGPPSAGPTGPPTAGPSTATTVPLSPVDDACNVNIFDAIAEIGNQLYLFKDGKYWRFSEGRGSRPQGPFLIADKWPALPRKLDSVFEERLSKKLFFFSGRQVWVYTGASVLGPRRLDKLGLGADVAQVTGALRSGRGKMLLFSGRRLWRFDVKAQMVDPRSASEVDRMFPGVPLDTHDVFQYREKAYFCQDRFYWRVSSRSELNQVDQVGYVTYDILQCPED

IC50 [1] [µM]	IC50 [2] [µM]	SMILES
0.024	0.0059	Cc1ccc(C#Cc2ccc(S(=O)(=O)N[C@@H](C(=O)O)C(C)C)s2)cc1
> 20	> 20	O=C(O)[C@@H](Cc1c[nH]c2ccccc12)NS(=O)(=O)c1cccc2ccccc12
0.0082	0.00065	COc1ccc(C#Cc2ccc(S(=O)(=O)N[C@H](Cc3c[nH]c4ccccc34)C(=O)O)cc2)cc1
0.21	0.0047	CCCCOc1ccc(C#Cc2ccc(S(=O)(=O)N[C@@H](C(=O)O)C(C)C)s2)cc1
0.0073		CCc1ccc(C#Cc2ccc(S(=O)(=O)N[C@H](Cc3c[nH]c4ccccc34)C(=O)O)s2)cc1
2		CCCCOc1ccc(C#Cc2ccc(S(=O)(=O)N[C@H](Cc3c[nH]c4ccccc34)C(=O)O)s2)cc1
0.0044	0.0048	CCc1ccc(C#Cc2ccc(S(=O)(=O)N[C@@H](C(=O)O)C(C)C)s2)cc1
0.21	0.0054	CCCCc1ccc(C#Cc2ccc(S(=O)(=O)N[C@@H](C(=O)O)C(C)C)s2)cc1
0.87		CC(C)[C@H](C(=O)O)N(C)S(=O)(=O)c1ccc(-c2nnn(-c3ccccc3)n2)cc1
1.7	0.081	Cc1ccccc1C#Cc1ccc(S(=O)(=O)N[C@H](Cc2c[nH]c3ccccc23)C(=O)O)s1
0.0096		Cc1ccc(C#Cc2ccc(S(=O)(=O)N[C@H](Cc3c[nH]c4ccccc34)C(=O)O)s2)cc1 [S-3304]
> 20		O=C(N[C@H](Cc1ccccc1)C(=O)O)c1ccc(-c2ccccc2)cc1
0.012	0.0044	O=C(O)[C@@H](Cc1ccccc1)NS(=O)(=O)c1ccc(-c2ccc(-c3ccccc3)cc2)cc1
0.072		CC(C)[C@@H](NS(=O)(=O)c1ccc(-c2nnn(-c3ccccc3)n2)cc1)C(=O)O
2.7		O=C(O)[C@@H](Cc1ccccc1)NS(=O)(=O)c1ccc(-c2ccccc2)cc1
> 20	7.1	O=C(O)[C@@H](Cc1ccccc1)NS(=O)(=O)c1ccc(Br)cc1
1.9	0.033	COc1ccc(C#Cc2ccc(S(=O)(=O)N[C@H](Cc3c[nH]c4ccccc34)C(=O)O)cc2[N+](=O)[O-])cc1
0.26	0.018	CC(C)[C@@H](NS(=O)(=O)c1ccc(C#Cc2ccc(Oc3ccccc3)cc2)s1)C(=O)O
0.34	0.02	O=C(O)[C@@H](Cc1ccccc1)NS(=O)(=O)c1ccc(C#Cc2ccccc2)cc1
> 20	0.5	O=C(O)[C@@H](Cc1c[nH]c2ccccc12)NS(=O)(=O)c1ccc2ccccc2c1
2.3		O=C(O)[C@@H](Cc1c[nH]c2ccccc12)NS(=O)(=O)c1ccc(C#Cc2ccc(Oc3ccccc3)cc2)s1
2.7		CCCCc1ccc(C#Cc2ccc(S(=O)(=O)N[C@H](Cc3c[nH]c4ccccc34)C(=O)O)s2)cc1

— ChEMBL document CHEMBL1132207, “Homology modeling of gelatinase catalytic domains and docking simulations of novel sulfonamide inhibitors” (J Med Chem, 1999)
